Drawing on ChEMBL document CHEMBL2146413, “Mammalian multidrug resistance lipopentasaccharide inhibitors from Ipomoea alba seeds” (J Nat Prod, 2012), this text covers fold change (FC) and IC50 for 5 molecules.

Values after ≈ are worked out from the molar mass of the structure shown.

Assay [1] has as its system MDR. The experiment in a line: Inhibition of MDR in vinblastine-resistant human MCF7 cells assessed as decrease in vinblastine IC50 at 5 ug/mL after 72 hrs by SRB assay. The assay is classed as cell-based. In outline:
(§1)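 Vinblastine (0.00064−10 μg/mL) was given with or without glycolipid at 25 or 5 μg/mL for 72 h at 37 °C, 5% CO2, then read by SRB assay. Vinblastine IC50 came from a semilog plot. Reversal fold = IC50 of vinblastine alone / IC50 with glycolipid. Reserpine 5 μg/mL served as positive control. Values are mean ± SD of three independent experiments.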
(In general: The SRB assay estimates cell density from bound dye.)

In assay [2] the test system is MDR. The experiment in a line: Inhibition of MDR in vinblastine-sensitive human MCF7 cells assessed as decrease in vinblastine IC50 at 5 ug/mL after 72 hrs by SRB assay. The assay is classed as cell-based. In outline: as §1
Assay [3] relates to MDR. The experiment in a line: Inhibition of MDR in drug-sensitive human MCF7 cells assessed as decrease in vinblastine IC50 at 5 ug/mL after 72 hrs by SRB assay. The assay is classed as cell-based. A digest of the protocol: as §1
For assay [4], the system named is MCF7. Nature of the assay: Cytotoxicity against vinblastine-sensitive human MCF7 cells after 72 hrs by SRB assay. In kind it is functional, cell-based. Conditions: MCF7, 72 h. A digest of the protocol: (§2)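 Log-phase cells in RPMI 1640 + 10% FBS, 37 °C, 5% CO2, exposed in triplicate to 0.2−25 μg/mL test sample for 72 h. Growth read by sulforhodamine B. IC50 = concentration giving 50% inhibition of control growth, taken from a semilog plot of concentration against % growth inhibition. Vinblastine served as positive control. Resistant line MCF-7/Vin was kept with or without 0.192 μg/mL vinblastine.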

In assay [5] the test system is MCF7. The experiment in a line: Cytotoxicity against drug-sensitive human MCF7 cells after 72 hrs by SRB assay. Conditions: MCF7, 72 h. In kind it is functional, cell-based. In outline: as §2
In assay [6] the test system is MCF7. Nature of the assay: Cytotoxicity against vinblastine-reasistant human MCF7 cells after 72 hrs by SRB assay. The assay is classed as functional, cell-based. Particulars: MCF7, 72 h. In outline: as §2
Assay [7] concerns MDR. The experiment in a line: Inhibition of MDR in vinblastine-resistant human MCF7 cells assessed as decrease in vinblastine IC50 at 25 ug/mL after 72 hrs by SRB assay. In kind it is cell-based. A digest of the protocol: as §1
In assay [8] the test system is MDR. Nature of the assay: Inhibition of MDR in vinblastine-sensitive human MCF7 cells assessed as decrease in vinblastine IC50 at 25 ug/mL after 72 hrs by SRB assay. In kind it is cell-based. In outline:
as §1

In assay [9] the test system is MDR. Nature of the assay: Inhibition of MDR in drug-sensitive human MCF7 cells assessed as decrease in vinblastine IC50 at 25 ug/mL after 72 hrs by SRB assay. The assay is classed as cell-based. A digest of the protocol: as §1

As to `COC(=O)[C@H]1[C@H]2C[C@@H]3c4[nH]c5cc(OC)ccc5c4CCN3C[C@H]2C[C@@H](OC(=O)c2cc(OC)c(OC)c(OC)c2)[C@@H]1OC`, the fold change (FC) was determined as 4.4 with MDR [1], 29.2 in the assay on MDR [2] and 15.7 in the assay on MDR [3].
For `C/C=C(\C)C(=O)O[C@H]1[C@H](O[C@H]2[C@@H]3O[C@H]4[C@H](O[C@@H](CCCCC)CCCCCCCCCC(=O)O[C@H]2[C@H](O)[C@@H](CO[C@@H]2O[C@H](C)[C@@H](O)[C@H](OC(=O)/C(C)=C/C)[C@H]2O[C@@H]2O[C@@H](C)[C@H](O)[C@@H](O)[C@H]2O)O3)O[C@H](C)[C@@H](O)[C@@H]4O)O[C@@H](C)[C@H](O)[C@H]1O` [ALBINOSIDE III], the IC50 in the assay with MCF7 [4], with MCF7 [5] and with MCF7 [6] was over 20 µg/mL in each case. Besides, the fold change (FC) is over 2140 with MDR [7], over 1690 with MDR [8] and over 73.4 with MDR [9].
Consider `C/C=C(\C)C(=O)O[C@H]1[C@@H]2O[C@H]3[C@H](O[C@@H](CCC)CCCCCCCCCC(=O)O[C@@H]4[C@@H](O)[C@H](C)O[C@@H](O[C@@H]5[C@@H](O[C@@H]6O[C@@H](C)[C@H](O)[C@@H](O)[C@H]6O)[C@H](O[C@H]([C@H]1O)[C@H](C)O2)O[C@H](C)[C@H]5OC(=O)/C(C)=C/C)[C@@H]4O)O[C@H](C)[C@@H](O)[C@@H]3O` [ALBINOSIDE II], for which the IC50 in the assay with MCF7 [4], in the assay on MCF7 [5] and in the assay on MCF7 [6] was over 20 µg/mL in each case. In addition, the fold change (FC) was 2.6 with MDR [7], 1.3 with MDR [8] and 1.9 in the assay on MDR [9].
As to `CCC[C@H]1CCCCCCCCCC(=O)O[C@H]2[C@H](O[C@H]3[C@H](OC[C@H]4O[C@@H](O[C@H]5[C@H](O1)O[C@H](C)[C@@H](O)[C@@H]5O)[C@H](O[C@@H]1O[C@@H](C)[C@H](OC(C)=O)[C@@H](O)[C@H]1O)[C@@H](O)[C@@H]4O)O[C@H](C)[C@@H](O)[C@@H]3O)O[C@@H](C)[C@H](OC(=O)[C@H](C)[C@@H](C)O)[C@H]2O` [ALBINOSIDE I], the IC50 in the assay with MCF7 [4], with MCF7 [5] and with MCF7 [6] was over 20 µg/mL throughout. The fold change (FC) is 3.1 in the assay with MDR [7], 4.2 with MDR [8] and 2.1 in the assay with MDR [9].
For the molecule `CC[C@]1(O)C[C@@H]2CN(CCc3c([nH]c4ccccc34)[C@@](C(=O)OC)(c3cc4c(cc3OC)N(C)[C@H]3[C@@](O)(C(=O)OC)[C@H](OC(C)=O)[C@]5(CC)C=CCN6CC[C@]43[C@@H]65)C2)C1` [VINBLASTINE], the IC50 in the assay with MCF7 [5] is 0.047 µg/mL (≈ 0.058 µM); in the assay on MCF7 [6], 1.37 µg/mL (≈ 1.69 µM).

For orientation: IC50 means the concentration that gives 50% inhibition. Higher therefore signals weaker potency in that assay.
